Data reported in ChEMBL document CHEMBL4007460, “17β-Hydroxywithanolides as Sensitizers of Renal Carcinoma Cells to Tumor Necrosis Factor-α Related Apoptosis Inducing Ligand (TRAIL) Mediated Apoptosis: Structure-Activity Relationships” (J Med Chem, 2017).
Activity calls are given as the source filed them. No cut-off for these calls is given here.

Experiments:
[1] = tested on: ACHN; assay: Sensitization of TRAIL-induced apoptosis in human ACHN cells assessed as reduction in cell viability preincubated for 2 hrs followed by addition of TRAIL measured after 18 hrs by MTS assay; format: functional, cell-based
Method in brief: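 ACHN cells were seeded at 5000/well and rested overnight at 37 °C, in RPMI with 5% FCS, glutamine, NEAA, pyruvate, HEPES and 2-mercaptoethanol. Compound pretreatment ran 2 h, then TRAIL was added to 50 ng/mL for 18 h at 37 °C. Viability was read by MTS (2 h, A490). IC50 values (cell number reduced 50%) came from dose-response curves; triplicates, at least 3 independent experiments, ± SD.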

[2] = tested on: CAKI-1; assay: Sensitization of TRAIL-induced apoptosis in human Caki1 cells assessed as reduction in cell viability at 125 to 500 nM preincubated for 2 hrs followed by addition of TRAIL measured after 18 hrs by MTS assay; format: functional, cell-based
Method in brief: (§1)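 Caki-1, SN12C or UO-31 renal cells seeded 5000/well, grown overnight at 37 °C, pretreated with compound across a concentration range for 2 h, then TRAIL 50 ng/mL added for 18 h more at 37 °C. Medium: RPMI, 5% FCS with supplements. Viable cells by MTS (2 h, A490); growth inhibition = (media − treatment)/media ×100. Triplicate, ≥3 experiments.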

[3] = tested on: SN12C; assay: Sensitization of TRAIL-induced apoptosis in human SN12C cells assessed as reduction in cell viability at 125 to 500 nM preincubated for 2 hrs followed by addition of TRAIL measured after 18 hrs by MTS assay; format: functional, cell-based; method in brief: as §1
[4] = tested on: UO-31; assay: Sensitization of TRAIL-induced apoptosis in human UO31 cells assessed as reduction in cell viability at 125 to 500 nM preincubated for 2 hrs followed by addition of TRAIL measured after 18 hrs by MTS assay; format: functional, cell-based; method in brief: as §1
[5] = tested on: ACHN; assay: Sensitization of TRAIL-induced apoptosis in human ACHN cells assessed as increase in caspase8 activation at 125 to 1000 nM preincubated for overnight followed by addition of TRAIL for 90 mins measured after 18 hrs by Western blot analysis; format: functional, cell-based
Method in brief: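 ACHN cells plated 1.5×10^6/well, grown overnight, treated overnight (18 h) with compound at 125–1000 nM, then TRAIL for 90 min before RIPA lysis (with zVAD-FMK). 20 μg protein immunoblotted for pro- and cleaved caspase-8 and caspase-3; GAPDH loading control. TRAIL given as 200 ng/mL in methods, 50 ng/mL in legend.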

[6] = tested on: ACHN; assay: Cytotoxicity in human ACHN cells assessed as viable cells at 1250 to 5000 nM after 48 hrs by MTS assay; format: cell-based; conditions: 5 µM
[7] = tested on: ACHN; assay: Induction of CHOP expression in human ACHN cells at 2.5 to 5 uM measured after 24 hrs by Western blotting method; format: functional, cell-based
[8] = tested on: ACHN; assay: Induction of BIP expression in human ACHN cells at 2.5 to 5 uM measured after 24 hrs by Western blotting method; format: functional, cell-based
[9] = tested on: ACHN; assay: Induction of HSP70 expression in human ACHN cells at 2.5 to 5 uM measured after 24 hrs by Western blotting method; format: functional, cell-based
[10] = Glutathione reactivity in DMSO assessed as formation of MIchael adduct with GSH at pH 7.4 after 24 hrs in presence of NAC by HPLC method
Method in brief: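 Withanolide (2.12 μM in DMSO, 0.5 mL) mixed with equal volume of 4.24 μM GSH or NAC solution at pH 7.4, 37 °C. Aliquots taken at 0, 0.5, 2, 4, 8, 24 h, stored −80 °C; unreacted withanolide quantified by C18 HPLC (H2O with 40 mM NH4OAc–MeOH gradient, UV 230 nm) using peak area.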

[11] = tested on: ACHN; assay: Induction of DR5 expression in human ACHN cells by Western blotting method; format: functional, cell-based
[12] = tested on: ACHN; assay: Reduction cFLIP level in human ACHN cells at 125 to 1000 nM after 18 hrs by Western blot analysis
[13] = tested on: ACHN; assay: Reduction cFLIP level in human ACHN cells at 125 to 1000 nM after 16 hrs by Western blot analysis; format: functional, cell-based
[14] = tested on: ACHN; assay: Reduction cFLIP level in human ACHN cells at 500 nM after 18 hrs by Western blot analysis; format: functional, cell-based
Method in brief: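 ACHN cells (RPMI, 5% FBS) plated 1.5×10^6/well, grown overnight at 37 °C, then exposed to compound at 500 nM for 18 h. Lysed in RIPA with protease/phosphatase inhibitors and zVAD-FMK; 20 μg protein per lane immunoblotted with anti-FLIP (7F10); GAPDH as loading control.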

[15] = tested on: ACHN; assay: Sensitization of TRAIL-induced apoptosis in human ACHN cells assessed as increase in caspase8 activation at 125 to 1000 nM preincubated for overnight followed by addition of TRAIL for 90 mins measured after 6 hrs by Western blot analysis; format: functional, cell-based
[16] = tested on: ACHN; assay: Cytotoxicity in human ACHN cells assessed as reduce cell number after 48 hrs by MTS assay; format: cell-based
Method in brief: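 ACHN cells exposed to compound for 48 h at 37 °C; viable cell number by MTS read-out. Triplicate determinations; IC50 (concentration reducing cell number by 50%) from 3 independent experiments, ± SD.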

Compound | IC50 [1] [µM] | Activity [2] | Activity [3] | Activity [4] | Activity [5] | Activity [6] | Activity [7] | Activity [8] | Activity [9] | Activity [10] | Activity [11] | Activity [12] | Activity [13] | Activity [14] | Activity [15] | Activity [16]
CC1=C(CO)C(=O)O[C@@H]([C@@H](C)[C@H]2CC[C@H]3[C@@H]4C[C@H]5O[C@]56[C@@H](O)C=CC(=O)[C@]6(C)[C@H]4CC[C@]23C)C1 [WITHAFERIN A] | > 2 | inactive | inactive | inactive | inactive | Toxic | Active | Active | Active | Active | inactive | inactive | – | – | – | –
CC(=O)OCC1=C(C)C[C@H]([C@@H](C)[C@H]2CC[C@H]3[C@@H]4C[C@H]5O[C@]56[C@H](OC(C)=O)C=CC(=O)[C@]6(C)[C@H]4CC[C@]23C)OC1=O | – | – | – | – | – | – | Active | Active | Active | – | – | – | inactive | – | – | –
CC(=O)OC[C@]12CC[C@H]3[C@@H](C[C@H]4O[C@]45CC=CC(=O)[C@]35C)[C@]1(O)CC[C@@]2(O)[C@@](C)(O)[C@H]1CC(C)=C(C)C(=O)O1 | 0.164 | Active | Active | Active | Active | Non-Toxic | inactive | inactive | inactive | Active | inactive | – | – | Active | Active | Toxic
CC1=C(C)C(=O)O[C@@H]([C@](C)(O)[C@]2(O)CC[C@@]3(O)[C@@H]4C[C@H]5O[C@]56[C@H](O)C=CC(=O)[C@]6(C)[C@H]4CC[C@]23C)C1 | 0.067 | Active | Active | Active | Active | Non-Toxic | – | – | – | Active | inactive | – | – | Active | – | Toxic
CC1=C(C)C(=O)O[C@@H]([C@](C)(O)[C@]2(O)CC[C@@]3(O)[C@@H]4C[C@H]5O[C@]56CC=CC(=O)[C@]6(C)[C@H]4CC[C@]23C)C1 [WITHANOLIDE E] | 0.489 | Active | Active | Active | Active | Non-Toxic | inactive | inactive | inactive | Active | inactive | – | – | Active | – | Toxic
